{"source": "PubChem BioAssay AID720508", "about": "(The Scripps Research Institute Molecular Screening Center, 2013)", "note": "The whole screen tested about 370,000 compounds, of which about 500 (0.14%) were called active. The entries come from a sample that favours actives as a whole. Unmarked numbers belong to inactive results.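 Rule for the calls: active = inhibition above the mean of compounds falling within the control limits plus 3 SD of them (cut at about 14% in these data); inactive = the rest.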"}
{"molecular_target": "Fibrinogen beta chain (Homo sapiens) (UniProt P02675)", "sequence (P02675 whole entry, looked up)": "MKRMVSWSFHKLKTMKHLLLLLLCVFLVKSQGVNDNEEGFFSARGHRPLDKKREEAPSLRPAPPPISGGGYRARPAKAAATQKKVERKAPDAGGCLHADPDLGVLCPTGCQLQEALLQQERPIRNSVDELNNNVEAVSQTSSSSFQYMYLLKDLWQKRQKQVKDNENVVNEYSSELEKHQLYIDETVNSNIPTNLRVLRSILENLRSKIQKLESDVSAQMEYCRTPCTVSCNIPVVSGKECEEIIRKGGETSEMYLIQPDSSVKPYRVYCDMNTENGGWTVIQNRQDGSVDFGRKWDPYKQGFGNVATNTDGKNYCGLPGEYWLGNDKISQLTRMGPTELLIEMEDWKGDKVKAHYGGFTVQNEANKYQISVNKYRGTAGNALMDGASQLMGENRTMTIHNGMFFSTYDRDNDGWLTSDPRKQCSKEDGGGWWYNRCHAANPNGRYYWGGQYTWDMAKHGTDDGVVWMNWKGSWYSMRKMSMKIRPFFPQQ", "experiment": "small molecules displacing Tn7 from DD(E) complex – biochemical, fluorescence polarization, human fibrin, Tn7 probe, primary screen (AID 720508);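 note: 0% = plate median of compound wells and 100% = 10 µM Aha-Tn7 peptide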", "details": "FP displacement of FITC-Tn7 peptide from fibrin DD(E); at 8.3 µM; stronger effect = higher value; 0% = median of compound wells per plate", "summary_of_the_method": "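Assay system: Fibrin-DD(E) protein isolated from polymerized human fibrin clots; read-out basis: percent inhibition; medium: Tris/NaCl/CaCl2 buffer, pH 7.8; signal: FP measurement; incubation: 10 min plus 3 h, room temperature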"}
{"compound": "O=S(=O)(NCC1CCCO1)c1cnc(Cl)c(Cl)c1", "note": "(stereo not drawn)", "inhibition": "0.79%"}
{"compound": "COc1ccc(NC2CC(=O)N(C)C2=O)cc1", "note": "(stereo not drawn)", "inhibition": "0.3%"}
{"compound": "N#Cc1cccc(CN2CCC(=O)N(CCO)CC2)c1", "inhibition": "7.16%"}
{"compound": "CCC(c1ccc(NC(=O)OC(C)(C)C)cc1)c1cc(OC)cc(OC)c1", "note": "(stereo not drawn)", "inhibition": "-0.44%"}
{"compound": "CSCCNC(=O)c1ccc2nc(Cc3ccccc3F)oc2c1", "inhibition": "-0.81%"}
{"compound": "COc1cc2c(cc1OC)CC1(CCCCC1)N=C2", "inhibition": "3.18%"}
{"compound": "CCCNC(=O)C(=O)Nc1cc2c3c(c1)CCC(=O)N3CCC2", "inhibition": "0.54%"}
{"compound": "O=C(NCc1ccccc1)c1cccc(NC(=O)C2CCCCC2)c1", "inhibition": "15.5% (active)"}
{"compound": "CC(C)C[C@H]1CNC(=S)N1C[C@H]1CCCN1C[C@H](Cc1ccc(O)cc1)N1C[C@H](Cc2ccc(O)cc2)N(CC2CCCCC2)C1=S", "inhibition": "-3.09%"}
{"compound": "N#Cc1cccc(CSc2ncnc(N)n2)c1", "inhibition": "-4.53%"}
{"compound": "COCCCNC(=O)Cc1ccc(-n2c(C)nc3cccnc32)cc1", "inhibition": "1.6%"}
{"compound": "S=C(NC1CCCCC1)NN1CCOCC1", "inhibition": "4.52%"}
{"compound": "Nc1ccc2nc3c(=O)[nH]c(=S)[nH]c3nc2c1", "inhibition": "7.86%"}
{"compound": "Cc1cc(C)c2nc3nc(C)cc(C)c3c(N)c2c1", "inhibition": "3.42%"}
{"compound": "COc1ccc(NC(=O)CN(C)C(=O)c2cccc(S(=O)(=O)N3CCN(c4ccccc4)CC3)c2)cc1", "inhibition": "-8.03%"}
{"compound": "O=C(c1c(Cl)cccc1Cl)N1CCN(c2cccc3[nH]ccc23)CC1", "inhibition": "2.06%"}
{"compound": "O=C(OCC(=O)N1CCN(C(=O)c2ccco2)CC1)c1ccccc1Cc1ccccc1", "inhibition": "-2.57%"}
{"compound": "CC1(C)CC(=O)c2sc(N)nc2C1", "inhibition": "-0.75%"}
{"compound": "C=CCn1c(COc2ccc(F)cc2)nnc1SCC(=O)Nc1cccc(S(N)(=O)=O)c1", "inhibition": "2.08%"}
{"compound": "CC(=O)c1cc(-c2ccccc2)n(CCC(=O)NC2CCCCCC2)c1C", "inhibition": "-2.95%"}
{"compound": "CCC(C)[C@H](NC(=O)N1c2ccccc2NC(=O)[C@@H]1C(C)C)C(=O)N[C@@H](Cc1ccccc1)C(=O)O", "note": "(stereo partly drawn)", "inhibition": "-4.14%"}
{"compound": "O=C(/C=C/c1ccc([N+](=O)[O-])cc1)NCCSCc1ccco1", "inhibition": "1.56%"}
{"compound": "CC(=O)Nc1ccc(CN2CCN(Cc3ccc(F)c(F)c3)C(CCO)C2)cc1", "note": "(stereo not drawn)", "inhibition": "0.97%"}
{"compound": "COCCn1c(N)c(NCc2ccccc2)c(=O)[nH]c1=O", "inhibition": "8.37%"}
{"compound": "Cc1nnc(SCC(=O)Nc2ncc3c(n2)CC(C)(C)CC3=O)s1", "inhibition": "3.19%"}
{"compound": "N#CCCN1CCN(S(=O)(=O)c2ccc(S(=O)(=O)N3CCCC3)cc2)CC1", "inhibition": "3.06%"}
{"compound": "O=C(CSc1nnc(-c2ccccn2)n1-c1ccc(Cl)cc1)Nc1ccccc1-c1ccccc1", "inhibition": "14% (active)"}
{"compound": "N#CCSc1ccccc1NC(=O)CN1C(=O)NC(CCc2ccccc2)C1=O", "note": "(stereo not drawn)", "inhibition": "-8.31%"}
{"compound": "O=C(N=C1SC2CS(=O)(=O)CC2N1Cc1ccccc1)c1ccccc1", "note": "(stereo not drawn)", "inhibition": "8.78%"}
{"compound": "O=C(c1ccc(OC2CCN(C(=O)c3cccnc3)CC2)cc1)N1CCCCCC1", "inhibition": "3.65%"}
{"compound": "Cc1cc(Cl)ccc1C(=O)C1CCCN(C(=O)c2ccc3c(c2)OCO3)C1", "note": "(stereo not drawn)", "inhibition": "-13.3%"}
{"compound": "OC(c1nc2ccc(F)cc2[nH]1)C(O)c1nc2ccc(F)cc2[nH]1", "note": "(stereo not drawn)", "inhibition": "-4.03%"}
{"compound": "c1cc(-c2nn[nH]n2)ccc1CN1CCCCC1", "inhibition": "14.4% (active)"}
{"compound": "CCO[C@H]1OC(C(=O)N2CCN(Cc3ccccc3)CC2)=C[C@@H](c2cn(C(C)=O)c3ccccc23)[C@@H]1CCCO", "inhibition": "7%"}
{"compound": "COc1ccc(N=C2C=CC(=O)O2)cc1", "inhibition": "-2.28%"}
{"compound": "Cc1cc(=O)[nH]c2nnnn12", "inhibition": "-1.23%"}
{"compound": "COc1ccc(-n2c(SCC(=O)Nc3ccccc3-c3ccccc3)nnc2-c2cccnc2)cc1", "inhibition": "6.88%"}
{"compound": "COc1ccc(NC(=O)NNC(=O)COc2cc(C)c(Cl)c(C)c2)c(OC)c1", "inhibition": "-5.88%"}
{"compound": "COc1ccc(C)cc1NC(=S)N1CCOCC1", "inhibition": "-0.49%"}
{"compound": "CCNC(=O)c1cccc(NC(=O)C2CC(=O)N(CCc3ccccc3)C2)c1", "note": "(stereo not drawn)", "inhibition": "8.78%"}
{"compound": "CCc1nn(-c2cc(Oc3cccc4ccccc34)nc(-c3ccccc3)n2)c(N)c1C#N", "inhibition": "4.4%"}
{"compound": "CC(C)CCN1CCN=C1N(C)C", "inhibition": "-8.21%"}
{"compound": "O=C(NCc1ccccc1)C1CCCN(c2nc3ccsc3c(=O)s2)C1", "note": "(stereo not drawn)", "inhibition": "-2.86%"}
{"compound": "COc1cc2nc(CN(C)Cc3ccc(F)cc3)[nH]c(=O)c2cc1OC", "inhibition": "-5.44%"}
{"compound": "COc1ccccc1/C=C/C(=O)OCC(=O)NC1CCCCCC1", "inhibition": "8.08%"}
{"compound": "COc1ccccc1C(=O)N1CCN=C1SCc1cccnc1", "inhibition": "3.49%"}
{"compound": "Cc1cc2occ(CC(=O)NNC(=O)c3ccccc3F)c2cc1C", "inhibition": "-1.71%"}
{"compound": "Cn1c(=O)cc(OCCCC(=O)N2CCN(c3ccccn3)CC2)c2ccccc21", "inhibition": "2.1%"}
{"compound": "Brc1ccc(-c2nn[nH]n2)cc1", "inhibition": "-4.35%"}
{"compound": "OC(c1ccccc1)c1nc(-c2cnc3ccccc3c2)cs1", "note": "(stereo not drawn)", "inhibition": "15.7% (active)"}
{"compound": "COc1ccc(C(C(=O)NC2CCCCC2)N(C(=O)Cc2c[nH]c3ccccc23)c2ccccc2)cc1OC", "note": "(stereo not drawn)", "inhibition": "2.39%"}
{"compound": "O=C(Nc1ccon1)c1sc2ccccc2c1Cl", "inhibition": "15.2% (active)"}
{"compound": "CCC(C(=O)OC)n1cnc2c(oc3ccccc32)c1=O", "note": "(stereo not drawn)", "inhibition": "6.68%"}
{"compound": "Nc1nc2n(n1)C(c1ccco1)CC(c1ccc(Cl)c(Cl)c1)N2", "note": "(stereo not drawn)", "inhibition": "-5.38%"}
{"compound": "Oc1ccc2ccc3cccc[n+]3c2c1", "inhibition": "62.8% (active)"}
{"compound": "CCC1CCCCN1C(=S)Nc1ccc(SC(F)F)cc1", "note": "(stereo not drawn)", "inhibition": "5.34%"}
{"compound": "COc1ccc(N=Nc2c(-c3ccc(OC)cc3)[nH]oc2=O)cc1", "inhibition": "25.7% (active)"}
{"compound": "COc1cccc2c1C(=O)c1c(O)c3c(c(O)c1C2=O)CC(O)(C(C)=NNC(=O)c1ccc(Cl)c(Cl)c1)CC3OC1CC(N)C(O)C(C)O1", "note": "(stereo not drawn)", "inhibition": "27% (active)"}
